Measured values published in ChEMBL document CHEMBL2202986, “Guaianolide sesquiterpene lactones, a source to discover agents that selectively inhibit acute myelogenous leukemia stem and progenitor cells” (J Med Chem, 2012).

Experiments:
[1] = Mean retention time (0 to infinity) in mouse at 100 mg/kg, iv; type: ADME, organism-based; design: dose 100 mg/kg, route intravenous; details: in vivo
Procedure, shortened: (§1)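 Male Kunming mice (20 2 g), fasted 12 h before dosing with water available, given DMAMCL as an aqueous solution iv (n = 5). Blood was drawn from the orbital veins at set times. DMAMCL and MCL in plasma were measured, and parameters were derived by a noncompartmental model.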

[2] = Total clearance in mouse at 100 mg/kg, iv; type: ADME, organism-based; design: dose 100 mg/kg, route intravenous; details: in vivo; procedure, shortened: as §1
[3] = Antitumor activity against human leukemia stem/progenitor cells xenografted in NOD/SCID mouse assessed as reduction of CD45+CD33+ cells in bone marrow at 100 mg/kg, po qd administered every other day total of seven doses starting from 8 weeks post grafting measured on day 85; type: functional; design: scale not given: the % may be the effect or the level left
Procedure, shortened: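 NOD/SCID mice, sublethally irradiated (280cGay), received primary AML M5 patient cells via tail vein in PBS 6−10 h later. From 8 weeks after engraftment, aqueous drug was given orally every other day for seven doses. Surviving mice were sacrificed on day 85 post-inoculation, and human CD45⁺CD33⁺ cells in bone marrow were measured by flow cytometry.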

[4] = Mean retention time (0 to t) in mouse at 150 mg/kg, po; type: ADME, organism-based; design: dose 150 mg/kg, route oral; details: in vivo
Procedure, shortened: (§2)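 Male Kunming mice (20 2 g), fasted 12 h before dosing with water available, given DMAMCL as an aqueous solution po (n = 5). Blood was drawn from the orbital veins at set times. Plasma DMAMCL and MCL were followed, and parameters came from noncompartmental analysis.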

[5] = Drug degradation in HEPES buffer at pH 7.4 assessed as release of MCL; type: physicochemical
Procedure, shortened: (§3)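 A 20 μL aliquot of prodrug solution was added to 980 μL HEPES buffer (pH 7.4, or below 5.0) and incubated at 37 °C. Samples were withdrawn over time, and prodrug and released parent were quantified by HPLC (mean, SD, n = 4).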

Mus musculus [6] = test: Toxicity in BALB/c mouse assessed as pathological changes in spleen at 500 mg/kg, po administered every day for 7 days by hematoxylin-eosin staining method; details: in vivo, 168 h
[7] = Toxicity in po dosed BALB/c mouse administered as single dose; type: organism-based; details: in vivo
Procedure, shortened: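 Oral gavage of aqueous solution at a single dose of 1000 mg/kg. Untreated and water-vehicle mice served as controls; 16 mice in total (8 male/8 female). Mice were sacrificed 1 week after dosing. Heart, liver, spleen, lung and kidney were formalin-fixed, paraffin-embedded, sectioned at 3 μm, H&E-stained, and examined for gross morphology.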

[8] = AUC (0 to infinity) in mouse at 150 mg/kg, po; type: ADME, organism-based; design: dose 150 mg/kg, route oral, time infinity; details: plasma; procedure, shortened: as §2
[9] = Cytotoxicity against human leukemia cells assessed as cell viability at 10 uM after 18 hrs by annexin-V labeling-based flow cytometry
[10] = AUC (0 to t) in mouse at 100 mg/kg, iv; type: ADME, organism-based; design: dose 100 mg/kg, route intravenous; details: plasma; procedure, shortened: as §1
Mus musculus [11] = test: Toxicity in BALB/c mouse assessed as pathological changes in kidney at 1000 mg/kg, po administered as single dose by hematoxylin-eosin staining method; type: organism-based; design: dose 1000 mg/kg, route oral; details: in vivo
Procedure, shortened: (§4)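 BALB/c mice (16 in total, 8 male/8 female) were given aqueous DMAMCL by gavage as a single 1000 mg/kg dose or 500 mg/kg daily for seven doses. Water-only and untreated mice served as controls. One week later, tissues were fixed in 10% neutral-buffered formalin, embedded in paraffin, cut into 3 μm sections, stained with H&E and examined microscopically.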

[12] = Cytotoxicity against human HL60/A cells after 18 hrs by annexin-V labeling-based flow cytometry; type: functional, cell-based
Mus musculus [13] = test: Toxicity in BALB/c mouse assessed as pathological changes in spleen at 1000 mg/kg, po administered as single dose by hematoxylin-eosin staining method; type: organism-based; design: dose 1000 mg/kg, route oral; details: in vivo
Procedure, shortened: (§5)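 BALB/c mice, 16 in total (8 male, 8 female). DMAMCL was given by gavage as an aqueous solution, either 1000 mg/kg once or 500 mg/kg every day for seven doses. Controls were untreated and water-vehicle mice. Mice were killed 1 week after dosing. Heart, liver, spleen, lung and kidney were fixed in 10% neutral-buffered formalin, paraffin-embedded, cut into 3 μm sections, H&E-stained and examined microscopically for gross morphology.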

[14] = Half life in mouse at 150 mg/kg, po; type: ADME, organism-based; design: dose 150 mg/kg, route oral; details: in vivo; procedure, shortened: as §2
[15] = Antitumor activity against mixed-lineage human leukemia cells xenografted in NOD/SCID mouse assessed as reduction of CD45+CD33+ cells in bone marrow at 100 mg/kg, po qd administered every other day total of seven doses starting from 8 weeks post grafting measured on day 35 (reference value: 9.8 %); type: functional, Leukemia cell; design: scale not given: the % may be the effect or the level left
[16] = Cytotoxicity against human leukemia stem/progenitor cells assessed as cell viability at 5 uM after 18 hrs by annexin-V labeling-based flow cytometry; type: functional; details: in the assay text read “leukemia cells” for “leukemia stem/progenitor cells”, read-out: Activity
Procedure, shortened: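 Primary leukemia cells from AML patient blood were treated for 18 h in serum-free IMDM, then stained with CD34-APC and CD38-PECy7 for 30 min. After washing in cold PBS, cells were labelled with Annexin-V–FITC/PI for 15 min at room temperature and read by flow cytometry. Viability of total and CD34⁺ cells was normalized to untreated controls (mean, SD).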

[17] = Oral bioavailability in mouse at 150 mg/kg; type: ADME, organism-based; details: in vivo
Mus musculus [18] = test: Toxicity in BALB/c mouse assessed as pathological changes in heart at 500 mg/kg, po administered every day for 7 days by hematoxylin-eosin staining method; details: in vivo, 168 h
Mus musculus [19] = test: Toxicity in BALB/c mouse assessed as pathological changes in lung at 500 mg/kg, po administered every day for 7 days by hematoxylin-eosin staining method; details: in vivo, 168 h
Mus musculus [20] = test: Toxicity in BALB/c mouse assessed as pathological changes in liver at 500 mg/kg, po administered every day for 7 days by hematoxylin-eosin staining method; details: in vivo, 168 h
[21] = Drug degradation in HEPES buffer at pH <5 assessed as release of MCL; type: physicochemical; procedure, shortened: as §3
Mus musculus [22] = test: Toxicity in BALB/c mouse assessed as pathological changes in lung at 1000 mg/kg, po administered as single dose by hematoxylin-eosin staining method; type: organism-based; design: dose 1000 mg/kg, route oral; details: in vivo; procedure, shortened: as §5
[23] = Toxicity in po dosed BALB/c mouse administered every day for 7 days; details: in vivo
[24] = Tmax in mouse at 150 mg/kg, po; type: ADME, organism-based; design: dose 150 mg/kg, route oral; details: in vivo; procedure, shortened: as §2
[25] = Cmax in mouse at 150 mg/kg, po; type: ADME, organism-based; design: dose 150 mg/kg, route oral; details: in vivo; procedure, shortened: as §2
[26] = Mean retention time (0 to t) in mouse at 100 mg/kg, iv; type: ADME, organism-based; design: dose 100 mg/kg, route intravenous; details: in vivo; procedure, shortened: as §1
Mus musculus [27] = test: Toxicity in BALB/c mouse assessed as pathological changes in heart at 1000 mg/kg, po administered as single dose by hematoxylin-eosin staining method; type: organism-based; design: dose 1000 mg/kg, route oral; details: in vivo; procedure, shortened: as §4
[28] = Half life in mouse at 100 mg/kg, iv; type: ADME, organism-based; design: dose 100 mg/kg, route intravenous; details: in vivo; procedure, shortened: as §1
[29] = Cmax in mouse at 100 mg/kg, iv; type: ADME, organism-based; design: dose 100 mg/kg, route intravenous; details: in vivo; procedure, shortened: as §1
Mus musculus [30] = test: Toxicity in BALB/c mouse assessed as pathological changes in kidney at 500 mg/kg, po administered every day for 7 days by hematoxylin-eosin staining method; details: in vivo, 168 h

Structure (SMILES): CC1=C2CC[C@@](C)(O)[C@@H]2[C@H]2OC(=O)[C@@H](CN(C)C)[C@@H]2CC1.Cl [DIMETHYLAMINOMICHELIOLIDE HYDROCHLORIDE]
- MRT inf [1]: 3.52 h
- clearance [2]: 37.7 mL/min/kg
- Activity [3]: 0.005%
- MRT last [4]: 8.85 h
- Drug degradation [5]: Active
- Activity (Mus musculus [6]): Non-toxic
- MTD [7]: 1000 mg/kg
- AUC(0-inf) [8]: 50300 ng·h/mL
- viability at 10 µM [9]: 64.9%
- AUC(0-t) [10]: 43900 ng·h/mL
- Activity (Mus musculus [11]): Non-toxic
- IC50 [12]: 21.5 µM
- Activity (Mus musculus [13]): Non-toxic
- half-life [14]: 589 min
- Activity [15]: 0.14%
- viability at 5 µM [16]: 77.6%
- bioavailability [17]: 75%
- Activity (Mus musculus [18]): Non-toxic
- Activity (Mus musculus [19]): Non-toxic
- Activity (Mus musculus [20]): Non-toxic
- Drug degradation [21]: Not Active
- Activity (Mus musculus [22]): Non-toxic
- MTD at 168 h [23]: 500 mg/kg
- Tmax [24]: 11.4 min
- Cmax [25]: 19000 ng/mL
- MRT last [26]: 1.51 h
- Activity (Mus musculus [27]): Non-toxic
- half-life [28]: 1140 min
- Cmax [29]: 92.9 µg/mL
- Activity (Mus musculus [30]): Non-toxic
